ChEMBL document CHEMBL2021807, “The conversion of oridonin to spirolactone-type or enmein-type diterpenoid: synthesis and biological evaluation of ent-6,7-seco-oridonin derivatives as novel potential anticancer agents” (Eur J Med Chem, 2012)

Tests used:
[1] = system: MGC-803; test: Cytotoxicity against human MGC803 cells after 72 hrs by MTT assay; type: functional, cell-based; conditions: MGC-803, 72 h
Summary of the method: (§1)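 MTT assay. Log-phase cells were seeded at 5×10^4 cells/ml and treated in four replicates at 0.39–100 μg/ml, 37 °C, 5% CO2. At 72 h, MTT (5 mg/ml solution) was added for 4 h, then DMSO, and OD read at 490 nm. Negative reference was 0.1% DMSO; Taxol at 10 μg/ml served as positive reference. IC50 in μM, mean of three experiments.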

[2] = Cytotoxicity against human CaEs17 cells after 72 hrs by MTT assay; type: functional, cell-based; conditions: CaEs17, 72 h; summary of the method: as §1
[3] = system: K562; test: Cytotoxicity against human K562 cells after 72 hrs by MTT assay; type: functional, cell-based; conditions: K562, 72 h; summary of the method: as §1
[4] = system: Bel-7402; test: Cytotoxicity against human Bel7402 cells after 72 hrs by MTT assay; type: functional, cell-based; conditions: Bel-7402, 72 h; summary of the method: as §1
[5] = system: MCF7; test: Cytotoxicity against human MCF7 cells after 72 hrs by MTT assay; type: functional, cell-based; conditions: MCF7, 72 h; summary of the method: as §1
[6] = system: A549; test: Cytotoxicity against human A549 cells after 72 hrs by MTT assay; type: functional, cell-based; conditions: A549, 72 h; summary of the method: as §1
[7] = system: HeLa; test: Cytotoxicity against human HeLa cells after 72 hrs by MTT assay; type: functional, cell-based; summary of the method: as §1
[8] = system: MGC-803; test: Antitumor activity against human MGC803 cells xenografted in ICR mouse assessed as inhibition of tumor growth at 10 mg/kg, ip qd for 25 consecutive days dosed 7 days post tumor cells transplantation relative to untreated control; type: functional; conditions: MGC-803, ip, 168 h, read-out: INH, route intraperitoneal
Summary of the method: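 MGC-803 gastric cancer tumors in mice, 8 per group. Intraperitoneal dosing at 10 mg/kg in 1% DMSO/2% poloxamer/97% saline, started 7 d after tumor transplantation and given once daily for 25 consecutive days. The negative control received 0.9% saline ip. At the end, mice were killed and weighed and tumors excised and weighed. Inhibition (%) = (1 − mean treated tumor weight/mean control tumor weight) × 100.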

[9] = system: HepG2; test: Cytotoxicity against human HepG2 cells; type: functional, cell-based
[10] = system: MGC-803; test: Antitumor activity against human MGC803 cells xenografted in ICR mouse assessed as inhibition of tumor growth at 10 mg/kg, iv qd for 25 consecutive days dosed 7 days post tumor cells transplantation relative to untreated control; type: functional; conditions: MGC-803, 168 h
Summary of the method: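 MGC-803 gastric cancer tumors in mice, 8 per group. Intravenous dosing at 10 mg/kg in 1% DMSO/2% poloxamer/97% saline, started 7 d after tumor transplantation and given once daily for 25 consecutive days. The control group received 0.9% saline ip. Tumors were excised and weighed at the end. Inhibition (%) = (1 − mean treated tumor weight/mean control tumor weight) × 100.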

## C=C1C(=O)[C@@]23C(=O)OC[C@]4(C(=O)CCC(C)(C)[C@H]4C=O)[C@@H]2CC[C@@H]1[C@H]3OC(=O)c1ccc(C(F)(F)F)cc1
[1]
  IC50: 4.93 µM
[2]
  IC50: 8.96 µM
[3]
  IC50: 2.82 µM
[4]
  IC50: 3.99 µM

## C=C1C(=O)[C@@]23C(=O)OC[C@]4(C(=O)CCC(C)(C)[C@H]4C=O)[C@@H]2CC[C@@H]1[C@H]3OC(=O)c1ccc([N+](=O)[O-])cc1
[1]
  IC50: 3.33 µM
[2]
  IC50: 2.68 µM
[3]
  IC50: 1.33 µM
[4]
  IC50: 3.3 µM

## C=C1C(=O)[C@@]23C(=O)OC[C@]4(C(=O)CCC(C)(C)[C@H]4C=O)[C@@H]2CC[C@@H]1[C@H]3OC(=O)c1ccc(F)cc1
[1]
  IC50: 3.96 µM
[2]
  IC50: 8.31 µM
[3]
  IC50: 2.7 µM
[4]
  IC50: 3.75 µM

## C=C1C(=O)[C@@]23C(=O)OC[C@]4(C(=O)CCC(C)(C)[C@H]4C=O)[C@@H]2CC[C@@H]1[C@H]3OC(=O)c1ccccc1F
[1]
  IC50: 3.94 µM
[2]
  IC50: 8.55 µM
[3]
  IC50: 2.86 µM
[4]
  IC50: 3.95 µM

## C=C1C(=O)[C@@]23C(=O)OC[C@]4(C(=O)CCC(C)(C)[C@H]4C=O)[C@@H]2CC[C@@H]1[C@H]3OC(=O)c1ccc(Cl)cc1
[1]
  IC50: 3.12 µM
[2]
  IC50: 2.55 µM
[3]
  IC50: 1.38 µM
[4]
  IC50: 3.84 µM

## C=C1C(=O)[C@@]23C(=O)OC[C@]4(C(=O)CCC(C)(C)[C@H]4C=O)[C@@H]2CC[C@@H]1[C@H]3OC(=O)c1ccccc1Cl
[1]
  IC50: 2.66 µM
[2]
  IC50: 2.01 µM
[3]
  IC50: 1.22 µM
[4]
  IC50: 2.89 µM

## C=C1C(=O)[C@@]23C(=O)O[C@H]4CCC(C)(C)[C@H]5[C@H](O)OC[C@@]45[C@@H]2CC[C@@H]1[C@H]3O
[2]
  IC50: 30.8 µM
[3]
  IC50: 8.11 µM
[4]
  IC50: 33 µM
[5]
  IC50: 68.2 µM
[6]
  IC50: 50.9 µM
[7]
  IC50: 60.7 µM

## C=C1C(=O)[C@@]23C(=O)O[C@H]4CCC(C)(C)[C@H]5C(=O)OC[C@@]45[C@@H]2CC[C@@H]1[C@H]3O
[2]
  IC50: 23.7 µM
[3]
  IC50: 2.64 µM
[4]
  IC50: 16 µM
[5]
  IC50: 20.3 µM
[6]
  IC50: 43.1 µM
[7]
  IC50: 39.7 µM

## C=C1C(=O)[C@@]23C(=O)OC[C@]4(C(=O)CCC(C)(C)[C@H]4C=O)[C@@H]2CC[C@@H]1[C@H]3O
[8]
  inhibition in vivo at 10 mg/kg: 31.4%
[2]
  IC50: 5.85 µM
[3]
  IC50: 2.18 µM
[4]
  IC50: 5.03 µM
[5]
  IC50: 24 µM
[6]
  IC50: 4.58 µM
[7]
  IC50: 4.63 µM

## C=C1C(=O)[C@@]23C(=O)OC[C@]4([C@@H](OC(C)=O)CCC(C)(C)[C@H]4C=O)[C@@H]2CC[C@@H]1[C@H]3O
[2]
  IC50: 72.5 µM
[3]
  IC50: 9.56 µM
[4]
  IC50: 75.4 µM
[5]
  IC50: 76.7 µM
[6]
  IC50: 26 µM
[7]
  IC50: 79.4 µM

## C=C1C(=O)[C@@]23C(=O)OC[C@]4(C(=O)CCC(C)(C)[C@H]4C=O)[C@@H]2CC[C@@H]1[C@H]3OC(C)=O
[1]
  IC50: 1.66 µM
[2]
  IC50: 1.35 µM
[3]
  IC50: 1.39 µM
[4]
  IC50: 1.73 µM

## C=C1C(=O)[C@@]23C(=O)OC[C@]4(C(=O)CCC(C)(C)[C@H]4C=O)[C@@H]2CC[C@@H]1[C@H]3OC(=O)CC
[1]
  IC50: 1.78 µM
[2]
  IC50: 1.4 µM
[3]
  IC50: 1.31 µM
[4]
  IC50: 1.65 µM

## C=C1C(=O)[C@@]23C(=O)OC[C@]4(C(=O)CCC(C)(C)[C@H]4C=O)[C@@H]2CC[C@@H]1[C@H]3OC(=O)c1ccccc1
[1]
  IC50: 1.92 µM
[2]
  IC50: 1.71 µM
[3]
  IC50: 1.48 µM
[4]
  IC50: 1.85 µM

## C=C1C(=O)[C@@]23C(=O)OC[C@]4(C(=O)CCC(C)(C)[C@H]4C=O)[C@@H]2CC[C@@H]1[C@H]3OC(=O)c1ccc(C)cc1
[1]
  IC50: 2.24 µM
[2]
  IC50: 1.05 µM
[3]
  IC50: 1.27 µM
[4]
  IC50: 1.54 µM

## C=C1C(=O)[C@@]23C(=O)OC[C@]4(C(=O)CCC(C)(C)[C@H]4C=O)[C@@H]2CC[C@@H]1[C@H]3OC(=O)c1ccc(OC)cc1
[1]
  IC50: 1.87 µM
[2]
  IC50: 2.98 µM
[3]
  IC50: 1.65 µM
[4]
  IC50: 2.8 µM

## C=C1C(=O)[C@]23C[C@H]1C[C@H](O)[C@H]2[C@@]12CO[C@@H](O)[C@@H]1C(C)(C)CC[C@@H]2OC3=O [EPINODOSIN]
[9]
  IC50: 0.45 µM

## C=C1C(=O)[C@]23[C@H](O)[C@H]1CC[C@H]2[C@@]12CO[C@]3(O)[C@@H](O)[C@@H]1C(C)(C)CC[C@@H]2O [ORIDONIN]
[1]
  IC50: 5.69 µM
[8]
  inhibition in vivo at 10 mg/kg: 26.3%
[2]
  IC50: 11 µM
[3]
  IC50: 4.76 µM
[4]
  IC50: 7.48 µM
[5]
  IC50: 14.6 µM
[6]
  IC50: 26.2 µM
[7]
  IC50: 32.7 µM

## CC(=O)O[C@H]1C(=O)[C@@]2(C)[C@H]([C@H](OC(=O)c3ccccc3)[C@]3(O)C[C@H](OC(=O)[C@H](O)[C@@H](NC(=O)c4ccccc4)c4ccccc4)C(C)=C1C3(C)C)[C@]1(OC(C)=O)CO[C@@H]1C[C@@H]2O [PACLITAXEL]
[10]
  inhibition in vivo at 10 mg/kg: 66.6%
[1]
  IC50: 0.85 µM
[2]
  IC50: 0.43 µM
[3]
  IC50: 0.41 µM
[4]
  IC50: 1.89 µM

## C=C1C(=O)[C@]23C[C@H]1CC[C@H]2[C@@]1(CCCC(C)(C)[C@H]1CO)COC3=O [SCULPONEATIN N]
[3]
  IC50: 0.21 µM
